Assays:
[1] = tested on: MCF7; assay: Cytotoxicity against human MCF7 cells by MTT assay in absence of 17-beta-estradiol; type: functional, cell-based
Procedure, shortened: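 Cells were grown in steroid-depleted medium (phenol red-free MEM, 5% dextran-charcoal FBS) plus DMSO vehicle. Increasing concentrations of agents in DMSO were applied for 3 days. Viable cells were estimated from MTT formazan absorbance at 550 nm. EC50 = concentration giving 50% of efficacy, computed only for statistically significant effects.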

[2] = tested on: MCF7; assay: Cytotoxicity against human MCF7 cells by MTT assay in presence of 17-beta-estradiol; type: functional, cell-based
Procedure, shortened: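 In phenol red-free MEM with 5% dextran-charcoal-treated FBS containing 0.1 nM 17β-estradiol, MCF-7 cultures received increasing concentrations of agents (DMSO solutions) for 3 days. Readout was MTT formazan absorbance at 550 nm relative to cells given the hormone alone. EC50 = concentration reaching 50% of efficacy, derived only for statistically significant effects.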

[3] = tested on: MCF7; assay: Cytotoxicity against human MCF7 cells at 10 uM by MTT assay relative to control in presence of 17-beta-estradiol; type: functional
Procedure, shortened: (§1)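 MCF-7 cells were kept in phenol red-free MEM with 5% dextran-charcoal-stripped FBS supplemented with 0.1 nM 17β-estradiol. They were treated for 3 days with test compounds at 10 µM, 17β-estradiol at 0.1 nM, or ICI 182,780 at 1 µM, all in DMSO. MTT conversion was read at 550 nm. OD × 100/OD of estradiol-alone control, mean ± SEM, ≥3 independent assays.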

[4] = target: T1, Estrogen receptor (Homo sapiens) (UniProt P03372); assay: Binding affinity to recombinant ERalpha by fluorescence polarization assay relative to 17-beta-estradiol
T1 sequence (whole entry): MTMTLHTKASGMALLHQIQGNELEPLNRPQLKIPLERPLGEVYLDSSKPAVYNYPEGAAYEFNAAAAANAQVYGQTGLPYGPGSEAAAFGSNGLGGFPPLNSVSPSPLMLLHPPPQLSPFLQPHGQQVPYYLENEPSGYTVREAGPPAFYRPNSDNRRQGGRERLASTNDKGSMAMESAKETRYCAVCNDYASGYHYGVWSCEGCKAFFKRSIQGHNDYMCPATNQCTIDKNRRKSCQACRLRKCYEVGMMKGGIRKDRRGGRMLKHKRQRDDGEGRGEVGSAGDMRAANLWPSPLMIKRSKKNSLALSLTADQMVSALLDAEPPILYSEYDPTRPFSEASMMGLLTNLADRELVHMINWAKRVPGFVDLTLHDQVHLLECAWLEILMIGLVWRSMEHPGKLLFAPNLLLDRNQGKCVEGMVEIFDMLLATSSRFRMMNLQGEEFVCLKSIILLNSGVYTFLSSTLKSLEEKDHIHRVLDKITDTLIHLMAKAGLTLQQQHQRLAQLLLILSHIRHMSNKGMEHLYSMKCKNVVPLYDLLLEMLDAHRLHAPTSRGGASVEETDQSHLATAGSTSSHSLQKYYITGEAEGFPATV

[5] = tested on: MCF7; assay: Cytotoxicity against human MCF7 cells at 10 uM by MTT assay relative to control in absence of 17-beta-estradiol; type: functional
Procedure, shortened: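 MCF-7 cells were grown in phenol red-free MEM with 5% dextran-charcoal-stripped FBS and vehicle (DMSO) only. They were exposed for 3 days to agents dissolved in DMSO: test compounds at 10 µM, 17β-estradiol at 0.1 nM, ICI 182,780 at 1 µM. MTT formazan was read at 550 nm. Efficacy = OD test × 100/OD vehicle control, given as mean ± SEM of at least three independent assays.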

[6] = tested on: MCF7; assay: Cytotoxicity against human MCF7 cells at 1 uM by MTT assay relative to control in the absence of 17-beta-estradiol; type: functional
Procedure, shortened: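 MCF-7 cells in phenol red-free MEM with 5% dextran-charcoal-stripped FBS, vehicle (DMSO) only, no estradiol. ICI 182,780 at 1 µM applied for 3 days. Viable cells assessed by MTT formazan absorbance at 550 nm. Efficacy = OD treated ×100/OD vehicle control; mean ± SEM of at least three independent assays.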

[7] = tested on: MCF7; assay: Cytotoxicity against human MCF7 cells at 1 uM by MTT assay relative to control in presence of 17-beta-estradiol; type: functional
Procedure, shortened: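 MCF-7 cells in phenol red-free MEM with 5% dextran-charcoal-stripped FBS, supplemented with 0.1 nM 17β-estradiol. Treated with ICI 182,780 at 1 µM (DMSO) for 3 days. MTT conversion to formazan read at 550 nm. Efficacy = OD treated ×100/OD of estradiol-alone control; mean ± SEM of ≥3 independent assays.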

[8] = tested on: MCF7; assay: Cytotoxicity against human MCF7 cells at 0.1 nM by MTT assay relative to control in presence of 17-beta-estradiol; type: functional; procedure, shortened: as §1
[9] = tested on: MCF7; assay: Cytotoxicity against human MCF7 cells at 0.1 nM by MTT assay relative to control in absence of 17-beta-estradiol; type: functional

| Structure (SMILES) | relative binding affinity (RBA) [4] | EC50 [1] [µM] | EC50 [2] [µM] | Activity [3] [%] | Activity [5] [%] | Activity [6] [%] | Activity [7] [%] | Activity [8] [%] | Activity [9] [%] |
| --- | --- | --- | --- | --- | --- | --- | --- | --- | --- |
| COc1cc2oc(-c3ccc(O)cc3O)c(C=O)c2c(O)c1CC=C(C)C [EBENFURAN III] | 0.09 | 2.6 | 2.9 | 31 | 47 |  |  |  |  |
| COc1cc(O)c2c(C=O)c(-c3ccc(O)cc3O)oc2c1 [EBENFURAN II] | 0.18 |  | 5.5 | 64 | 111 |  |  |  |  |
| C[C@]12CC[C@@H]3c4ccc(O)cc4C[C@@H](CCCCCCCCC[S+]([O-])CCCC(F)(F)C(F)(F)F)[C@H]3[C@@H]1CC[C@@H]2O (stereo partly drawn) [FULVESTRANT] |  |  |  |  |  | 103 | 63 |  |  |
| C[C@]12CC[C@@H]3c4ccc(O)cc4CC[C@H]3[C@@H]1CC[C@@H]2O [ESTRADIOL] |  |  |  |  |  |  |  | 104 | 163 |

Further lines, with some results ahead:

| relative binding affinity (RBA) [4] | Structure (SMILES) | EC50 [1] [µM] | EC50 [2] [µM] | Activity [3] [%] | Activity [5] [%] | Activity [6] [%] | Activity [7] [%] | Activity [8] [%] | Activity [9] [%] |
| --- | --- | --- | --- | --- | --- | --- | --- | --- | --- |
| 0.06 | COc1cc(O)ccc1-c1oc2cc(OC)c(CCC(C)(C)O)c(O)c2c1C=O [EBENFURAN VI] | 4.8 |  | 118 | 154 |  |  |  |  |
| 0.94 | C=C(C)C(O)Cc1c(OC)cc2oc(-c3ccc(O)cc3O)c(C=O)c2c1O (stereo not drawn) [EBENFURAN VII] |  |  | 79 | 123 |  |  |  |  |
| 0.46 | COc1cc(O)ccc1-c1oc2cc(OC)c(CC=C(C)C)c(O)c2c1C=O [EBENFURAN IV] | 6.7 | 3.9 | 31 | 54 |  |  |  |  |
| 0.23 | COc1cc2oc(-c3ccc(O)cc3O)c(C=O)c2c(O)c1CCC(C)(C)O [EBENFURAN V] |  |  | 98 | 115 |  |  |  |  |

— ChEMBL document CHEMBL1154125, “Ebenfurans IV-VIII from Onobrychis ebenoides: evidence that C-prenylation is the key determinant of the cytotoxicity of 3-formyl-2-arylbenzofurans” (J Nat Prod, 2008)
